Experimental data from ChEMBL document CHEMBL3046968, “Combined strategy for phytotoxicity enhancement of benzoxazinones” (J Agric Food Chem, 2010).
Activity calls are given as the source filed them. The rule behind the calls is not given here.

Tests used:
[1] = test system: Allium cepa; test: Phytotoxicity against Allium cepa (onion) assessed as growth inhibition of root length at 1 uM measured 7 days post treatment; assay type: functional; conditions: 168 h, read-out: GI
[2] = test system: Lactuca sativa; test: Phytotoxicity against Lactuca sativa (lettuce) assessed as growth inhibition of root length measured 5 days post treatment; assay type: functional, organism-based
Method in brief: (§1)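 Lettuce or tomato seeds were grown for 5 days on one filter-paper sheet in 90 mm dishes. The medium was aqueous 10^-2 M MES adjusted to pH 6.0 with NaOH. Compounds were taken from DMSO stocks and diluted into buffer (5 μL DMSO/mL), giving final levels of 1, 0.5, 0.1, 0.05 and 0.01 mM. Root length was acquired automatically. EC50 came from a constant-slope sigmoidal dose-response fit versus log concentration.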

[3] = test system: Allium cepa; test: Phytotoxicity against Allium cepa (onion) assessed as growth inhibition of root length measured 7 days post treatment; assay type: functional, organism-based; conditions: for IC50: 168 h
Method in brief: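 Onion seeds germinated in 90 mm Petri dishes on one filter-paper sheet, in aqueous 10^-2 M MES buffer brought to pH 6.0 with NaOH. Compounds were dissolved in DMSO and diluted into buffer (5 μL DMSO/mL) to test concentrations of 1, 0.5, 0.1, 0.05 and 0.01 mM. Root length was recorded after 7 days by automated image acquisition. EC50 was derived from a constant-slope sigmoidal fit on a log concentration scale.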

[4] = test system: Solanum lycopersicum; test: Phytotoxicity against Solanum lycopersicum (tomato) assessed as growth inhibition of root length measured 5 days post treatment; assay type: functional, organism-based; method in brief: as §1
[5] = test system: Lepidium sativum; test: Phytotoxicity against Lepidium sativum assessed as growth inhibition of root length measured 4 days post treatment; assay type: functional, organism-based; conditions: for IC50: 96 h
Method in brief: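 Cress bioassay run over 4 days in 90 mm Petri dishes with one filter-paper sheet. Seeds were in aqueous 10^-2 M MES buffer at pH 6.0, set with 1 M NaOH. DMSO stocks were diluted into buffer at 5 μL/mL to final concentrations of 1, 0.5, 0.1, 0.05 and 0.01 mM. Root length was recorded by an automated system. Values were fitted to a constant-slope sigmoidal curve against log concentration to obtain EC50.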

[6] = test system: Lactuca sativa; test: Phytotoxicity against Lactuca sativa (lettuce) assessed as growth inhibition of root length at 5 uM measured 5 days post treatment; assay type: functional; conditions: 120 h, read-out: GI
Method in brief: (§2)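 Seeds germinated in Petri dishes on one filter-paper sheet, in aqueous solution buffered with 10^-2 M MES and brought to pH 6.0 with NaOH. Compounds were dissolved in DMSO, then diluted into buffer (5 μL DMSO/mL). Root length was recorded by automated image acquisition with statistical analysis.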

[7] = test system: Solanum lycopersicum; test: Phytotoxicity against Solanum lycopersicum (tomato) assessed as growth inhibition of root length at 1 uM measured 5 days post treatment; assay type: functional; conditions: 120 h, read-out: GI; method in brief: as §2
[8] = test system: Lactuca sativa; test: Phytotoxicity against Lactuca sativa (lettuce) assessed as growth inhibition of root length at 1 to 5 uM measured 5 days post treatment; assay type: functional, organism-based; method in brief: as §2
[9] = test system: Allium cepa; test: Phytotoxicity against Allium cepa (onion) assessed as growth inhibition of root length at 1 to 5 uM measured 7 days post treatment; assay type: functional, organism-based; method in brief: as §2
[10] = test system: Solanum lycopersicum; test: Phytotoxicity against Solanum lycopersicum (tomato) assessed as growth inhibition of root length at 1 to 5 uM measured 5 days post treatment; assay type: functional, organism-based; method in brief: as §2
[11] = test system: Lepidium sativum; test: Phytotoxicity against Lepidium sativum assessed as growth inhibition of root length at < 1 uM measured 4 days post treatment; assay type: functional, organism-based

Row | SMILES | inhibition of growth at 1 µM [1] [%] | growth inhibition (GI) [2] | growth inhibition (GI) [3] | IC50 [3] [nM] | growth inhibition (GI) [4] | growth inhibition (GI) [5] | IC50 [5] [nM] | inhibition of growth at 5 µM [6] [%] | inhibition of growth at 1 µM [7] [%] | growth inhibition (GI) [8] | growth inhibition (GI) [9] | growth inhibition (GI) [10] | growth inhibition (GI) [11] | IC50 ([4]; 120 h) [nM]
1 | CCC1Oc2ccc(F)cc2N(O)C1=O [6-F-2-Et-D-DIBOA] | 50 | Active | Active | 1300 | Active | Active | 1000 |  |  |  |  |  |  | 
2 | O=C1C(c2ccccc2)Oc2ccc(F)cc2N1O (stereo not drawn) |  | Active | Active |  | Active | Active |  |  |  |  |  |  |  | 
3 | CCCC1Oc2c(Cl)cccc2N(O)C1=O (stereo not drawn) |  | Active | Active |  | Active | Active |  |  |  |  |  |  |  | 
4 | CCC1Oc2c(Cl)cccc2N(O)C1=O (stereo not drawn) |  | Active | Active |  | Active | Active |  |  |  |  |  |  |  | 
5 | CCCON1C(=O)COc2ccc(Cl)cc21 [6-Cl-4-Pr-D-DIBOA] | 50 | Active | Active | 200 | Active | Active | 60 | 50 | 50 | Active | Active | Active |  | 
6 | CCC1Oc2ccc(Cl)cc2N(O)C1=O [6-Cl-2-Et-D-DIBOA] | 60 | Active | Active | 1600 | Active | Active | 400 |  |  |  |  |  | Active | 2300
7 | O=C1C(c2ccccc2)Oc2ccc(Cl)cc2N1O (stereo not drawn) |  | Active | Active |  | Active | Active |  |  |  |  |  |  |  | 
8 | CCCCC(=O)ON1C(=O)COc2ccc(F)cc21 |  | Active | Active |  | Active | Active |  |  |  |  |  |  |  | 
9 | O=C1C(c2ccccc2)Oc2c(Cl)cccc2N1O (stereo not drawn) |  | Active | Active |  | Active | Active |  |  |  |  |  |  |  | 
10 | CCC(=O)ON1C(=O)COc2ccc(F)cc21 |  | Active | Active |  | Active | Active |  |  |  |  |  |  | Active | 
11 | CCCC1Oc2ccc(Cl)cc2N(O)C1=O (stereo not drawn) |  | Active | Active |  | Active | Active |  |  |  |  |  |  |  | 
12 | CCCCC(=O)ON1C(=O)COc2ccc(Cl)cc21 [6-Cl-4-Val-D-DIBOA] | 90 | Active | Active | 200 | Active | Active | 60 | 50 | 50 | Active | Active | Active | Active | 
13 | CCC(=O)ON1C(=O)COc2c(Cl)cccc21 |  | Active | Active |  | Active | Active |  |  |  |  |  |  |  | 
